These results are taken from PubChem BioAssay.

Activity calls are given as the source filed them.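 The calls were made as follows, unless noted: active = potentiation averaged over duplicate wells exceeding buffer-only control mean by more than 3 SD; inactive = the rest.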

Assay [1] in a line: thallium flux activation in parental CHO cells, counter-screen for KCNQ1 potentiator project (AID 493006;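 active = duplicate-averaged activation above buffer control mean plus 5 SD of those controls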). The following applies: parental CHO-K1 cells, FluxOR thallium flux, at 10 µM; stronger effect = higher value. Summed up:
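Assay system: Untransfected host CHO-K1 cells with FluxOR thallium dye | Probe or stimulus: Potassium/thallium depolarization pulse | Schedule: Overnight 37 °C plating, 90 min RT dye, 20 min compound | Detection: Kinetic thallium-flux fluorescence | Read-out: Max-minus-min fluorescence over baseline, percent of buffer-to-R-L3 span | Benchmarks: Low control buffer, high control R-L3 activator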
(A counterscreen serves to expose hits that act by an unwanted route or on another target.)

Assay [2] concerns the target Potassium voltage-gated channel subfamily KQT member 1 (Homo sapiens) (UniProt P51787). As to the kind of experiment: KCNQ1 potassium channel potentiators, confirmation, FluxOR thallium flux, CHO cells, duplicates (AID 493007).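 As to outcome: cells depolarized by a potassium plus thallium sulfate stimulus after compound.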 The following applies: KCNQ1 cell line, FluxOR thallium flux fluorescence, at 10 µM; stronger effect = higher value, % of reference activator effect, buffer zero. Summed up: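 Material: KCNQ1-expressing CHO cell line; Incubation: FluxOR dye loading 90 min, compound exposure 20 min, room temperature; Detection: FluxOR Tl+ flux fluorescence, 10 s baseline plus 110 s recording; Read-out: percent activation between buffer and R-L3 responses; Control set: buffer-only wells as 0% and R-L3 activator as 100%; Replication: duplicate wells per compound.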

Assay [3] addresses Potassium voltage-gated channel subfamily KQT member 2 (Rattus norvegicus) (UniProt O88943). The assay is described as follows: rat KCNQ2 channel potentiation, selectivity assay for KCNQ1 potentiator project, KCNQ2-CHO-K1 cells (AID 493009;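 active = mean duplicate potentiation above the buffer control mean plus 5 SD of buffer wells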;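 also: assay conditions were tuned for KCNQ1 rather than KCNQ2 modulators; signal is max minus min fluorescence divided by baseline after thallium stimulus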). The following applies: FluxOR thallium flux fluorescence, at 10 µM; stronger effect = higher value, scaled: buffer 0, activator control 100.
In assay [4] the target is Potassium voltage-gated channel subfamily KQT member 1 (Homo sapiens) (UniProt P51787). As to the kind of experiment: KCNQ1 channel current potentiators, confirmation, orthogonal assay for KCNQ1 potentiator project, IonWorks patch clamp, KCNQ1-CHO cells (AID 493184;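 active = current rise at least 3 SD above the untreated control mean in each of two repeat wells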). The following applies: automated patch clamp current, at 10 µM; stronger effect = higher value. Summed up: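 assay system = KCNQ1-expressing CHO cells | medium = external bath solution at pH 7.4 | probe or stimulus = 2,000 ms depolarization, -90 to +40 mV | compound dosing = 10 µM final, single point | measured by = automated voltage clamp, amphotericin B perforated patch | measure = percent current increase versus pre-compound level | replication = duplicates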
(In general: The patch-clamp technique gives a direct electrical read-out from membranes.)

Potassium voltage-gated channel subfamily KQT member 1 (Homo sapiens), sequence (P51787 whole entry, looked up): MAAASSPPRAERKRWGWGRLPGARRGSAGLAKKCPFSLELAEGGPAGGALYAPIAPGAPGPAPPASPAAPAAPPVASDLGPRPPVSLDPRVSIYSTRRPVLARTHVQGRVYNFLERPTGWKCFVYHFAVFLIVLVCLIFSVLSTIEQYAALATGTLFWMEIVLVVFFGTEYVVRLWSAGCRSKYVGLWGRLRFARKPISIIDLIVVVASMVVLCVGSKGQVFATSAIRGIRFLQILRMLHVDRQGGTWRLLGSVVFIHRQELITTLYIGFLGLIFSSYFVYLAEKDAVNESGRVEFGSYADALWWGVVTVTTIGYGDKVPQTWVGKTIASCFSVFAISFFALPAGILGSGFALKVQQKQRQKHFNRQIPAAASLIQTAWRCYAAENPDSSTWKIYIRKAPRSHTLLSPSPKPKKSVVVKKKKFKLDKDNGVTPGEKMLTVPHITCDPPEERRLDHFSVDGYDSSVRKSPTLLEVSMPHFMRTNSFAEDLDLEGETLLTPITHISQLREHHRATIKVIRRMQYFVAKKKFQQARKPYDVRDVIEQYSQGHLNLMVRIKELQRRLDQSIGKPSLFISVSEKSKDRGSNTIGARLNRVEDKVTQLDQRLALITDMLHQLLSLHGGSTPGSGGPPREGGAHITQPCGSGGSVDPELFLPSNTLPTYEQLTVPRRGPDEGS
Potassium voltage-gated channel subfamily KQT member 2 (Rattus norvegicus), sequence (O88943 whole entry, looked up): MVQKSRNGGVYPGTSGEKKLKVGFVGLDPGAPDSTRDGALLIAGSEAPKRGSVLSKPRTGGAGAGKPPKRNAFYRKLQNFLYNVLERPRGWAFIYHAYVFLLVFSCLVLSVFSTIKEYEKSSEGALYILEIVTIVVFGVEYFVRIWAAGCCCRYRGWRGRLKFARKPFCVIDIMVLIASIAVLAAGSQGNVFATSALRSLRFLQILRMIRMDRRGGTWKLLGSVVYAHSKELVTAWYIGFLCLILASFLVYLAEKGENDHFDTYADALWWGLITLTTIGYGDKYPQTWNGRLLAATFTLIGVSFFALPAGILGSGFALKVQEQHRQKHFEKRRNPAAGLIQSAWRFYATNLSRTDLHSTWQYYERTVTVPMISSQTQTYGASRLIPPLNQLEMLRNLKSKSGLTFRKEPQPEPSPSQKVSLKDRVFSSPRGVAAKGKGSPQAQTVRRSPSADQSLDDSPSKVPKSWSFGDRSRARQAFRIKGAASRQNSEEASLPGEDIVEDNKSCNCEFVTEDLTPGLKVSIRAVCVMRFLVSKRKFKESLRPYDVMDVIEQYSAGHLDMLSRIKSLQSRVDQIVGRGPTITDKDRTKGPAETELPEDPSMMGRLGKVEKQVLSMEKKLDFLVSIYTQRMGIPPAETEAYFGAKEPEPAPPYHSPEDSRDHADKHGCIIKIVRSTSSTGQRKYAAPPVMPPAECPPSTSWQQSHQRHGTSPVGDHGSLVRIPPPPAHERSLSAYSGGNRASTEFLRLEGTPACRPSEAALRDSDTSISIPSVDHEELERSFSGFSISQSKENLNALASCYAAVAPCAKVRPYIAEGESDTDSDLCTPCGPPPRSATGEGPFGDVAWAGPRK

For the compound `Fc1ccc(-n2nnc(-c3ccccc3)n2)cc1`, the result in assay [1], in assay [2], in assay [3] and in assay [4] was inactive.
As for `COc1cc2c(cc1OC)CN(C(=O)CNC(=O)c1ccc(OC(F)F)cc1)CC2`, the outcome in assay [1], in assay [2], in assay [3] and in assay [4] was inactive.
Regarding `S=c1nc(-c2ccccc2)[nH]n1-c1ccccc1`, the activation in assay [1] was 504% (active). The potentiation was 210% (active) in assay [2] and 532% (active) in assay [3]. For the same compound, in assay [4], the outcome was inactive.
As to `CCOC(=O)c1cnc(SCC(=O)Nc2nc(C)c(C)s2)nc1N`, the outcome in assay [1], in assay [2], in assay [3] and in assay [4] was inactive.
`O=S(=O)(Nc1ccccc1Cl)c1ccc(NS(=O)(=O)c2cccs2)cc1`: the result in assay [1], in assay [3] and in assay [4] was inactive. Besides, in assay [2], the potentiation is 26.5% (active).
As for `CCc1ccc2nc(NC(=O)c3cc(C)on3)sc2c1`, the activation in assay [1] is 157% (active). Moreover, the results for the potentiation in assay [2] and in assay [3] were 55% (active) and 151% (active), respectively. The result in assay [4] was inactive.
For `CC(=O)Nc1nc2c(F)cccc2s1`, the result in assay [1], in assay [2], in assay [3] and in assay [4] was inactive.
In the case of `COC(=O)c1cccc(NC(=O)CSc2nncn2-c2ccccn2)c1`, the outcome in assay [1], in assay [2], in assay [3] and in assay [4] was inactive.
Take `OCCN1CCN(C2CCC(c3ccc(F)cc3)c3ccc(F)cc32)CC1` (stereo not given): the result in assay [1], in assay [2], in assay [3] and in assay [4] was inactive.
Take `C=CCn1c(=S)[nH]c2scc(-c3ccc(C)o3)c2c1=O`: the activation in assay [1] is 550% (active). Further, the potentiation in assay [2] is 276% (active); in assay [3] it was 580% (active). Moreover, in assay [4], the outcome was inactive.
As for `COc1cccc(C(=O)Nc2nc(-c3ccccc3)c(-c3ccccc3)o2)c1`, the activation in assay [1] was 145% (active). The potentiation in assay [2] is 31% (active); in assay [3], 164% (active). Also, the outcome in assay [4] was inactive.
The like results for `Cc1ccc(-c2csc3ncnc(SCc4ccc(C(=O)O)cc4)c23)cc1` were, in that order, 197% (active), 36.5% (active), 175% (active) and “inactive”.
Turning to `CCNC(=S)N=Nc1c(O)n(Cc2ccc(Cl)cc2)c2ccccc12`, the outcome in assay [1] and in assay [4] was inactive. Also, the potentiation in assay [2] is 37% (active); in assay [3] it was 172% (active).
Consider `O=C(NC(=S)N1CCN(c2ccc([N+](=O)[O-])cc2Cl)CC1)c1ccco1`, for which the result in assay [1], in assay [2], in assay [3] and in assay [4] was inactive.
In the case of `COc1ccc(OCC(=O)NNC(=O)c2cccs2)cc1`, the activation in assay [1] is 146% (active). Further, the potentiation in assay [2] is 47.5% (active); in assay [3], 168% (active). Also, the result in assay [4] was inactive.
Take `CCOC(=O)c1ccccc1N1C(=O)CSC1=S`: the result in assay [1], in assay [2], in assay [3] and in assay [4] was inactive.
Take `CC(C)(C)NC(=O)C(=O)NNC(=O)c1cccc(F)c1`: the activation in assay [1] was 201% (active). Also, the potentiation in assay [2] was 87.5% (active); in assay [3], 228% (active). Moreover, in assay [4], the result was inactive.
The like results for `CC(=O)Oc1c(-c2ccco2)oc2ccccc2c1=O` were, in that order, 216% (active), 31% (active), 244% (active) and “inactive”.
For the compound `O=c1oc2cc(OCCO)ccc2c2c1CCCC2`, the result in assay [1], in assay [2], in assay [3] and in assay [4] was inactive.
As to `COc1ccc(-n2c(NCCN(C)C)nc3sc4c(c3c2=O)CCCCC4)cc1`, the result in assay [1], in assay [2], in assay [3] and in assay [4] was inactive.
In the case of `COc1ccc2c(-c3ccccc3)cc(=S)[nH]c2c1`, the activation in assay [1] is 210% (active). Besides, the potentiation in assay [2] is 50.5% (active); in assay [3] it was 231% (active). Besides, the result in assay [4] was inactive.
As to `CCN(c1ccc(NS(=O)(=O)c2cc(Cl)ccc2Cl)cc1)C(C)C`, the result in assay [1], in assay [2], in assay [3] and in assay [4] was inactive.
As for `O=C(Nn1c(Cc2cccs2)nc2ccccc2c1=O)c1cccs1`, the result in assay [1], in assay [2], in assay [3] and in assay [4] was inactive.
On to `Cc1nonc1NC(=O)OC1CCCCC1`, for which the result in assay [1], in assay [2], in assay [3] and in assay [4] was inactive.
Turning to `CCCN(CCC)C(=S)NC(=O)c1ccc(Cl)cc1Cl`, in assay [1], the activation was 470% (active). Besides, the potentiation in assay [2] was 204% (active); in assay [3] it was 448% (active). In assay [4], the result was inactive.
The like results for `Oc1ccc(N=Nc2ccc3c(c2)OCCO3)c2cccnc12` were, in that order, 261% (active), 92.5% (active), 384% (active) and “inactive”.
Take `CCCCN(CCCC)C(=S)NC(=O)C(C)(C)C`: the outcome in assay [1], in assay [2], in assay [3] and in assay [4] was inactive.
On to `CCCCNC(=O)/C(C#N)=C/c1ccc2c(c1)OCCO2`, for which the outcome in assay [1], in assay [3] and in assay [4] was inactive. In assay [2], the potentiation was 18.5% (active).
In the case of `O=c1[nH]sc2ccccc12`, the result in assay [1], in assay [2], in assay [3] and in assay [4] was inactive.
For `OCCN1CCN(c2ncnc3c2sc2nc(N4CCOCC4)c4c(c23)CCC4)CC1`, the result in assay [1], in assay [3] and in assay [4] was inactive. Further, the potentiation in assay [2] was 19% (active).
